From ChEMBL document CHEMBL4513216, “Probing the Open Global Health Chemical Diversity Library for Multistage-Active Starting Points for Next-Generation Antimalarials” (ACS Infect Dis, 2020)

Assay: Toxicity liver stage against HepG2, at 10uM
Type: cell-based
Design: test concentration 10 uM, cell line HepG2-A16-CD81EGFP
Conditions: human, HepG2-A16-CD81EGFP cells; read-out: INHIBITION
Procedure, shortened: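 Uninfected HepG2-A16-CD81EGFP cells, 3 × 10^3 per well, 1536-well, plated on prespotted compound at 10 μM final, parasite-free screening media added to match infected plates; puromycin 10 μM positive, DMSO 0.5% negative; run in parallel with 48 h PbLuc assay at 37 °C, 5% CO2; viability by CellTiter-Glo luminescence, normalized to controls.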

| Compound | cytotoxicity at 10 µM [%] |
| --- | --- |
| COC(=O)[C@@H]1Cc2ncn(C(C)C)c2CN1S(=O)(=O)Cc1ccccc1 | -2.51 |
| CC(=O)N1N=C(Cc2ccccc2)OC1C(=O)NCC(C)C (centres undefined) | -4.52 |
| CC(C)(C)C1CC(=O)Nc2c1cnn2Cc1ccco1 (centres undefined) | -2.17 |
| Cn1nc(C2CCN(CC(=O)NC3CC3)CC2)n(-c2ccccc2)c1=O | -22.3 |
| Cc1cccc(OC2CCN(C(=O)c3ccc4ncsc4c3)CC2)n1 | -3.78 |
| CN(C)C(=O)N1CCC2(CCC(C(=O)N3CCCC3)O2)CC1 (centres undefined) | -0.125 |
| CCN1CC2(CCCCN2C(=O)c2ccn(C)n2)CC1=O (centres undefined) | 10.5 |
| c1cnc(N2CCCC3(CCN(Cc4cccs4)C3)C2)nc1 (centres undefined) | 2.58 |
| O=C(NCc1cccs1)c1nc2c(o1)CN(c1ncccn1)C2 | -0.664 |
| Cc1ccc(S(=O)(=O)N2CCCC3(CCCN3S(C)(=O)=O)C2)cc1F (centres undefined) | 2.05 |
| COCCN1Cc2ccccc2C2(CCN(S(C)(=O)=O)CC2)C1 | 0.121 |
| COCCO[C@@H]1C[C@H]2CN(C(=O)c3cccnc3)CCN2C1 | -4.58 |
| COCc1nn(C(C)C)c2c1CCN(Cc1ccsc1)C2 | -4.51 |
| COc1cc(C2CC(=O)Nc3c2c(=O)[nH]n3C2CCCCC2)ccc1O (centres undefined) | -0.607 |
| COCCNC(=O)C1CCCN(c2ccc3nncn3n2)C1 (centres undefined) | -0.302 |
| Cc1nn(Cn2ccc(C(=O)N3CCC(C)CC3)n2)c(C)c1Cl | -2.36 |
| CCn1ccc(NC(=O)C2CCC(=O)N2Cc2ccc(C)o2)n1 (centres undefined) | 6.17 |
| O=C(c1cccc(O)n1)N1CCC(O)(CN2CCC(F)(F)CC2)C1 (centres undefined) | 4.16 |
| CC(=O)N1CCC(c2nccnc2Nc2cnccn2)CC1 | 4.51 |
| CCc1cc(C(=O)N2CCCC2c2nc(C)c(CC)c(O)n2)on1 (centres undefined) | -14.2 |
| CC(=O)N1CCC(Oc2cccc(C#N)c2)CC1 | 6.35 |
| COc1ccccc1CCNC(=O)NCC(=O)Nc1cccnc1 | -15.2 |
| NC(=O)c1cn(CC2CCC2)c(C2CC2)n1 | 12.8 |

| Compound | cytotoxicity at 10 µM [%] |
| --- | --- |
| CC(=O)NCc1ccc(S(=O)(=O)NC(=O)c2ccc3c(c2)COC3)cc1 | 6.42 |
| CC(=O)N(C)CC(=O)NC(CC(C)C)c1cccs1 (centres undefined) | -1.49 |
| CC(C)OCCC1CCCCN1S(=O)(=O)c1cnn(C)c1 (centres undefined) | 5.68 |
| COc1nc(C)ccc1CNC(=O)NC(c1ncc(C)s1)C1CC1 (centres undefined) | -2.3 |
| Cc1cc(N(C)C)nc(N2CCCC2c2cccnc2)n1 (centres undefined) | -14.1 |
| Cc1cc(CN(C2CC2)C(C)C(C)C)on1 (centres undefined) | -0.212 |
| O=C(CCNC(=O)NC1CCN(C2CC2)CC1)NCc1ccccc1 | -0.769 |
| CCOc1ccc2cc(C(=O)NCCNc3ccc(C)nn3)[nH]c2c1 | 1.64 |
| CCC(C)(CNC(=O)Nc1nccs1)N1CCOCC1 (centres undefined) | -6.46 |
| COc1cc(C(=O)N2CCCC2CC(=O)c2cnn(C)c2)ccc1F (centres undefined) | -4.62 |
| CC1CCN(C(=O)c2ccc(N(C)Cc3cnn(C)c3)nc2)CC1 | -13.8 |
| CC1CCN(C(=O)NCCc2cc(F)ccc2F)C1 (centres undefined) | 0.154 |
| O=C(CCc1ccccc1)N1CCN(C(=O)c2ccc[nH]2)CC1 | -5.04 |
| CN(CCC(=O)NC1CC1)Cc1ccc(Cl)s1 | 7.83 |
| Cc1cc(NC(=O)CN2CCc3c(nc(C(C)C)n3C)C2)on1 | -3.17 |
| COc1ccc(Cn2ccnc2)cc1F | -7.27 |
| CN(Cc1ccsc1)C(=O)c1ccc(F)c(NS(C)(=O)=O)c1 | -5.7 |
| COc1ccccc1C(NC(=O)C1CCCC1)c1noc(C)n1 (centres undefined) | -2.17 |
| CN(Cc1nc2ccsc2c(=O)[nH]1)CC1CCCCC1 | -1.05 |
| O=C(c1cccnc1)N1CCN(c2ccnc3ccsc23)CC1 | 5.77 |
| O=C(C1CCCOC1)N1CCc2ccc(F)cc21 (centres undefined) | 2.35 |
| O=C1CCC(C(=O)NCCOc2cccc(Cl)c2Cl)CN1 (centres undefined) | 4.48 |
| COc1ccccc1CC(C)(C)NC(=O)CC(F)(F)F | 6.08 |

| Compound | cytotoxicity at 10 µM [%] |
| --- | --- |
| Cc1cccc(CN2CCN(C(=O)c3ccc(C)[nH]c3=O)CC2)c1 | 12.8 |
| CC(C)(CCS(C)(=O)=O)CNC(=O)NC1CCCC1(C)C (centres undefined) | 6.7 |
| Fc1ccc(-c2cnc(CNC3CCc4ncnn4C3)o2)cc1 (centres undefined) | -0.174 |
| CC1CCN(CC(=O)NC(C#N)c2cnn(-c3ccccc3)c2)CC1 (centres undefined) | 0.724 |
| CN(C)C1(CNC(=O)Cc2ccc(F)cc2)CCOCC1 | 6.03 |
| CCc1noc(CS(=O)(=O)CC(=O)N2c3ccccc3CC2C)n1 (centres undefined) | 7.07 |
| Cc1cc(C)c(C(=O)NCCNc2ncnc3ccccc23)c(=O)[nH]1 | 21 |
| O=C(Nc1ccccc1Oc1cccc(F)c1)NC1CCS(=O)(=O)C1 (centres undefined) | -6.07 |
| CC(C)c1nc(C2CCCN2c2cnc3cc(F)c(F)cc3n2)no1 (centres undefined) | 5.18 |
| CCN(C)C1CCCc2nc(C)sc21 (centres undefined) | -0.887 |
| OCC(O)CSCc1cn(-c2ccc(Cl)cc2)nn1 (centres undefined) | 3.2 |
| CCc1nncn1CCNC(=O)Nc1ccc2c(c1)CCCO2 | 1.79 |
| CC(C)(CNc1ccc(C#N)c(C(F)(F)F)c1)C(N)=O | 20.2 |
| CN(C)C(=O)CC1CCOc2ccccc21 (centres undefined) | 4.17 |
| COc1cccc(CN(C)C(=O)CN2CCN(c3nccn3C)CC2)c1 | 14.3 |
| O=C(NCCCOCC1CCCO1)c1cccnc1N1CCCC1 (centres undefined) | 12.4 |
| COCC1c2nnn(C)c2CCN1C(=O)Cc1ccccn1 (centres undefined) | -97.1 |
| CC(C)NC(=O)c1cc2c(s1)CCN2c1ncccn1 | -123 |
| CC[C@H](C)Nc1ncc(-c2cccc(NC(=O)CNC)c2)cn1 | -4.97 |
| Cc1cc(C)c2[nH]c(C(=O)NCCN3CCCC3=O)c(C)c2c1 | 2.49 |
| CC(C)c1nccc(-c2nccn2CCN(C)S(C)(=O)=O)n1 | 7.53 |
| CCCc1nc(CN(CC)Cc2ccc(S(C)(=O)=O)cc2)no1 | -16.9 |
| CCCc1nccn1-c1ccc(C(C)O)cc1 (centres undefined) | 5.38 |

| Compound | cytotoxicity at 10 µM [%] |
| --- | --- |
| Cc1cc(CN(C)C(C(=O)O)c2cccc(C(F)(F)F)c2)on1 (centres undefined) | -6.33 |
| CCCn1ccnc1CN1CCc2[nH]cnc2C1Cc1ccccc1 (centres undefined) | -15.8 |
| COc1cccc(CN2CCN(C(=O)Nc3nc(C)ns3)CC2=O)c1 | -3.05 |
| CN1C(=O)C2(CCN(c3ncccc3C(=O)O)CC2)c2ccccc21 | -2.25 |
| CN(C)CC1(O)CCCN(C(=O)Cn2nc3ccccc3n2)CC1 (centres undefined) | -8.14 |
| CCc1nn(C)c(Cl)c1CN(CC)Cc1cnn(CC)c1 | 4.36 |
| CCNc1ncc(C(=O)NC2COC3(CCCC3)C2)cn1 (centres undefined) | -4.53 |
| O=C(c1cccc(Cl)c1)N1CCCC(Nc2ccc(F)cc2)C1 (centres undefined) | -7.05 |
| CC(C)=CCC1(CO)CCCN(Cc2nccs2)C1 (centres undefined) | -1.23 |
| C[C@@H]1CN(CCC(=O)NCc2ccccc2Cl)C[C@@]1(O)C1CC1 | 2.75 |
| Cc1nc(C(C)C)sc1C(=O)N1CCN(C2CCSCC2)CC1 | 6.62 |
| CNS(=O)(=O)CCNC(=O)c1coc(COc2ccc(F)cc2)n1 | 0.975 |
| O=C(NCCSc1cnn[nH]1)c1c[nH]nc1C1CCCCC1 | -5.03 |
| CCc1cnc(C)nc1NCCC(=O)N1CCC(C)CC1 | -0.384 |
| CCOc1ccccc1CN(C)C(=O)CN1C(=O)OC[C@@H]1C(C)C | -2.24 |
| CN(C)C[C@@H]1CN(Cc2ccccc2C#N)C[C@@H]1CO | -1.56 |
| CCCn1cnnc1CN(C)C(=O)C1CCCN(C2CCN(C)CC2)C1 (centres undefined) | -6.58 |
| CSCCCN1CCCC(Cn2ccnc2)C1 (centres undefined) | 5.07 |
| O=C(CCCc1ccc(F)cc1)N1C[C@@H](CN2CCOCC2)[C@@H](CO)C1 | -11.8 |
| COc1cccc(OCC2CCCN(C(C)=O)C2)c1 (centres undefined) | 5.85 |
| COCc1ccc(CNc2cncc(-n3cccn3)n2)cc1 | 6 |
| CC(C)(C)c1ncc(C(=O)NCCNC(=O)c2ccco2)s1 | -1.98 |
| Cc1nc(CN2CCCC(N(C)CC3CCCC3)C2)no1 (centres undefined) | -7.3 |

| Compound | cytotoxicity at 10 µM [%] |
| --- | --- |
| COc1ccc(Cl)cc1C(=O)NCCNc1cnccn1 | -8.35 |
| COc1ccc(C2CCCN2C(=O)NCCn2ccnc2)cc1OC (centres undefined) | -2.16 |
| COCCOc1ccc(NC(=O)C2CC(=O)N(C(C)C)C2)cn1 (centres undefined) | -17.6 |
| CCC(O)CN1CCN(C(=O)c2cccn2Cc2ccncc2)CC1 (centres undefined) | -13 |
| Cc1nc(CN(C)C2CCCN(c3cccnn3)C2)oc1C (centres undefined) | -12.4 |
| OCC1CCCN1c1cc(NCc2cccc3cccnc23)ncn1 (centres undefined) | -15.6 |
| CN(C)c1ncccc1C(=O)N1CCCC1Cn1cccn1 (centres undefined) | -2.83 |
| CC(C)CCc1nc(CNCC2CN(C)CCO2)cs1 (centres undefined) | -15.2 |
| COCCNC(=O)NCc1ccc(OC(C)C)c(F)c1 | -8.48 |
| CN(C)S(=O)(=O)c1ccc(OCCNCCn2cccn2)cc1 | 0.626 |
| COc1cc(/C=C/c2ncc(C(=O)O)s2)cc(Cl)c1O | 4.14 |
| Cc1ccc(C(=O)N2CCN(C(=O)Nc3ccccn3)CC2)o1 | 2.14 |
| CCc1nnc(CN2CCN(C(=O)c3cc4ccccc4[nH]3)CC2)o1 | -0.385 |
| O=C(N1CCCC1)N1Cc2nccn2CC(COc2cccnc2)C1 (centres undefined) | 0.997 |
| O=C(C[C@@H]1COC[C@H]2CN(Cc3ccc(F)cc3)C[C@@H]12)N1CCCC1 | 4.09 |
| COCCN1CCC12CCN(C(=O)c1ccsc1)CC2 | -145 |
| CCN(C)c1ncnc2c1CCN(C(=O)N1CCCC1)CC2 | -6.9 |
| O=S1(=O)NCC2(CCN(c3ncccn3)CC2)COc2ccccc21 | -1.34 |
| Cc1cnc(N2CCc3c(cnc(C)c3C(=O)O)C2)nc1 | 8.1 |
| O=C(c1ccncc1)N1C[C@H]2CC[C@@H](C1)N(C(=O)N1CCOCC1)C2 | 2.44 |
| Cc1ccoc1C1=NNC(=CN2CCn3c(C)nnc3C2)O1 | -16.4 |
| Nc1ccc(C(=O)N2C[C@H]3CC[C@@H](C2)N(Cc2ccccc2)C3)cn1 | -121 |
